In ChEMBL document CHEMBL5712085, “Inhibition of SMYD2 Sensitized Cisplatin to Resistant Cells in NSCLC Through Activating p53 Pathway” (2019):
Active and inactive are the calls of the source. The calls are words filed in the database; no cut-off is given here.

Legend:
NCI-H460 [1] = test: Induction of apoptosis in human CDDP-resistant NCI-H460 cells assessed as necrotic cells at 10 uM after 48 hrs by annexin-V/PI staining based flow cytometry (reference value: 0.03%); type: functional, Lung
NCI-H460 [2] = test: Potentiation of CDDP-induced apoptosis in human NCI-H460 cells assessed as late apoptotic cells at 2 uM measured after 48 hrs by annexin-V/PI staining based flow cytometry; type: functional, Lung
NCI-H460 [3] = test: Induction of apoptosis in human NCI-H460 cells assessed as early apoptotic cells at 10 uM after 48 hrs by annexin-V/PI staining based flow cytometry (reference value: 0.02%); type: functional, Lung
NCI-H460 [4] = test: Induction of apoptosis in human NCI-H460 cells assessed as late apoptotic cells at 10 uM after 48 hrs by annexin-V/PI staining based flow cytometry (reference value: 0.02%); type: functional, Lung
A549 [5] = test: Potentiation of Taxol-induced cytotoxicity in human A549 cells assessed as cell viability at 2 uM measured after 48 hrs by MTT assay; type: functional, cell-based; settings: Lung
NCI-H460 [6] = test: Induction of apoptosis in human NCI-H460 cells assessed as necrotic cells at 10 uM after 48 hrs by annexin-V/PI staining based flow cytometry (reference value: 1.53%); type: functional, Lung
NCI-H460 [7] = test: Potentiation of CDDP-induced apoptosis in human NCI-H460 cells assessed as necrotic cells at 2 uM measured after 48 hrs by annexin-V/PI staining based flow cytometry; type: functional, Lung
A549 [8] = test: Potentiation of VCR-induced cytotoxicity in human A549 cells assessed as cell viability at 2 uM measured after 48 hrs by MTT assay; type: functional, cell-based; settings: Lung
NCI-H460 [9] = test: Potentiation of CDDP-induced apoptosis in human NCI-H460 cells assessed as early apoptotic cells at 2 uM measured after 48 hrs by annexin-V/PI staining based flow cytometry; type: functional, Lung
NCI-H460 [10] = test: Potentiation of CDDP-induced apoptosis in human CDDP-resistant NCI-H460 cells assessed as necrotic cells at 2 uM measured after 48 hrs by annexin-V/PI staining based flow cytometry; type: functional, Lung
NCI-H460 [11] = test: Potentiation of Taxol-induced cytotoxicity in human NCI-H460 cells assessed as cell viability at 2 uM measured after 48 hrs by MTT assay; type: functional, cell-based; settings: Lung
NCI-H460 [12] = test: Induction of apoptosis in human CDDP-resistant NCI-H460 cells assessed as late apoptotic cells at 10 uM after 48 hrs by annexin-V/PI staining based flow cytometry (reference value: 0.03%); type: functional, Lung
NCI-H460 [13] = test: Induction of apoptosis in human CDDP-resistant NCI-H460 cells assessed as viable cells at 10 uM after 48 hrs by annexin-V/PI staining based flow cytometry (reference value: 95.44%); type: functional; settings: NCI-H460, Lung, read-out: Activity
NCI-H460 [14] = test: Potentiation of CDDP-induced apoptosis in human CDDP-resistant NCI-H460 cells assessed as early apoptotic cells at 2 uM measured after 48 hrs by annexin-V/PI staining based flow cytometry; type: functional, Lung
NCI-H460 [15] = test: Potentiation of CDDP-induced apoptosis in human CDDP-resistant NCI-H460 cells assessed as late apoptotic cells at 2 uM measured after 48 hrs by annexin-V/PI staining based flow cytometry; type: functional, Lung
NCI-H460 [16] = test: Induction of apoptosis in human NCI-H460 cells assessed as viable cells at 10 uM after 48 hrs by annexin-V/PI staining based flow cytometry (reference value: 98.42%); type: functional; settings: NCI-H460, Lung, read-out: Activity
NCI-H460 [17] = test: Potentiation of VCR-induced cytotoxicity in human NCI-H460 cells assessed as cell viability at 2 uM measured after 48 hrs by MTT assay; type: functional, cell-based; settings: Lung
NCI-H460 [18] = test: Induction of apoptosis in human CDDP-resistant NCI-H460 cells assessed as early apoptotic cells at 10 uM after 48 hrs by annexin-V/PI staining based flow cytometry (reference value: 0.03%); type: functional, Lung
NCI-H460 [19] = test: Potentiation of CDDP-induced apoptosis in human CDDP-resistant NCI-H460 cells assessed as viable cells at 2 uM measured after 48 hrs by annexin-V/PI staining based flow cytometry; type: functional; settings: NCI-H460, Lung, read-out: Activity
NCI-H460 [20] = test: Potentiation of CDDP-induced apoptosis in human NCI-H460 cells assessed as viable cells at 2 uM measured after 48 hrs by annexin-V/PI staining based flow cytometry; type: functional; settings: NCI-H460, Lung, read-out: Activity
NCI-H460 [21] = test: Cytotoxicity against human NCI-H460 cells assessed as inhibition of cell growth measured after 48 hrs by MTT assay; type: functional, cell-based; settings: Lung
Summary of the method: (§1)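 Cells were grown in RPMI-1640 with 10% FBS, seeded at 1 × 10^5 cells/ml, left overnight and treated with a range of concentrations for 48 h. MTT (2.5 mg/ml in PBS) was added for 4 h at 37°C. Plates were centrifuged, the medium removed and the formazan dissolved in DMSO. OD was read at 570 nm.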

A549 [22] = test: Cytotoxicity against human A549 cells assessed as inhibition of cell growth measured after 48 hrs by MTT assay; type: functional, cell-based; settings: Lung; summary of the method: as §1
Mus musculus [23] = test: Downregulation of p53K370me protein expression in Balb/c mouse tumor xenografted with CDDP-resistant NCI-H460 cells at 40 mg/kg/day ip by Western blot analysis in presence of cisplatin; type: functional, organism-based
Summary of the method: (§2)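 Excised tumors came from NCI-H460/CDDP flank xenografts in male BALB/c mice (saline, inhibitor 40 mg/kg daily i.p., CDDP 4.0 mg/kg every 3 days i.p., or the combination; 2 weeks). They were stored at −80°C. Protein extracts were run on 10–15% SDS-PAGE, transferred to PVDF, probed with primary and HRP secondary antibodies, detected by ECL and normalized to β-actin.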

NCI-H460 [24] = test: Antitumor activity against human CDDP-resistant NCI-H460 cells xenografted in Balb/c mouse assessed as slight decrease in tumor growth at 40 mg/kg/day i.p; type: functional, organism-based; settings: Lung, route ip
Summary of the method: (§3)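 Male BALB/c mice aged 7–8 weeks received NCI-H460/CDDP cells (5 × 10^6 in 100 μl PBS) subcutaneously into the right flank. At a mean tumor volume of 100 mm3, mice were randomized (n = 6 per group) to saline, inhibitor 40 mg/kg once daily i.p., CDDP 4.0 mg/kg every 3 days i.p., or the combination. Tumor growth was followed for 2 weeks.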

Mus musculus [25] = test: Downregulation of p53K370me protein expression in Balb/c mouse tumor xenografted with CDDP-resistant NCI-H460 cells at 40 mg/kg/day ip by Western blot analysis; type: functional, organism-based; summary of the method: as §2
NCI-H460 [26] = test: Antitumor activity against human CDDP-resistant NCI-H460 cells xenografted in Balb/c mouse assessed as inhibition of tumor growth at 40 mg/kg/day i.p in presence of cisplatin; type: functional, organism-based; settings: Lung, route ip; summary of the method: as §3

CCN(C(=O)CO)[C@H]1CN(/C(=N\C#N)Nc2cccc(OC(F)F)c2)N=C1c1ccc(Cl)c(Cl)c1
Activity (NCI-H460 [1]): 4.72%
Activity (NCI-H460 [2]): 84.74%
Activity (NCI-H460 [3]): 0.03%
Activity (NCI-H460 [4]): 0.26%
Activity (A549 [5]): inactive
Activity (NCI-H460 [6]): 2.08%
Activity (NCI-H460 [7]): 0.04%
Activity (A549 [8]): inactive
Activity (NCI-H460 [9]): 14.7%
Activity (NCI-H460 [10]): 19.75%
Activity (NCI-H460 [11]): inactive
Activity (NCI-H460 [12]): 7.55%
viability at 10 µM (NCI-H460 [13]): 85.2%
Activity (NCI-H460 [14]): 5.21%
Activity (NCI-H460 [15]): 66.1%
viability at 10 µM (NCI-H460 [16]): 97.6%
Activity (NCI-H460 [17]): inactive
Activity (NCI-H460 [18]): 1.53%
viability at 2 µM (NCI-H460 [19]): 8.94%
viability at 2 µM (NCI-H460 [20]): 0.5%

CC(=O)O[C@H]1C(=O)[C@@]2(C)[C@H]([C@H](OC(=O)c3ccccc3)[C@]3(O)C[C@H](OC(=O)[C@H](O)[C@@H](NC(=O)c4ccccc4)c4ccccc4)C(C)=C1C3(C)C)[C@]1(OC(C)=O)CO[C@@H]1C[C@@H]2O
Activity (NCI-H460 [21]): Dose-Dependent Effect
Activity (A549 [22]): Dose-Dependent Effect

CC[C@]1(O)C[C@H]2CN(CCc3c([nH]c4ccccc34)[C@@](C(=O)OC)(c3cc4c(cc3OC)N(C=O)[C@H]3[C@@](O)(C(=O)OC)[C@H](OC(C)=O)[C@]5(CC)C=CCN6CC[C@]43[C@@H]65)C2)C1
Activity (NCI-H460 [21]): Dose-Dependent Effect
Activity (A549 [22]): Dose-Dependent Effect

CCC1=C[C@@H]2CN(C1)Cc1c([nH]c3ccccc13)[C@@](C(=O)OC)(c1cc3c(cc1OC)N(C)[C@H]1[C@@](O)(C(=O)OC)[C@H](OC(C)=O)[C@]4(CC)C=CCN5CC[C@]31[C@@H]54)C2
Activity (NCI-H460 [21]): Dose-Dependent Effect
Activity (A549 [22]): Dose-Dependent Effect

O=C1COc2c(CCNCCN(C(=O)CCNCCc3ccc(Cl)c(Cl)c3)C3CCCCC3)ccc(O)c2N1
inhibition (Mus musculus [23]): Active
Activity (NCI-H460 [24]): Active
inhibition (Mus musculus [25]): Active
Activity (NCI-H460 [26]): Active
